In article PMC8791284 (SLAS discovery : advancing life sciences R & D, 2021):

Key:
[1] = system: KRAS^G12D-expressing MEFs; assay: ATP-based cell viability assay; parameters: species or system mouse; settings: Suppl. Fig. S3
In short: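 KRAS^G12D- and HRAS^WT-expressing mouse embryonic fibroblasts are dispensed onto plates pre-spotted with test compound from 10 mM stocks. Test compound is used at 5 μM final for the primary screen, or as serial dilutions for dose–response. After 72 h, CellTiter-Glo reagent is added, incubated 15 min, and luminescence is read. Each plate is checked by Z' factor and carries a reference HSP-90 inhibitor dose–response.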

[2] = system: CDK9 (Ser2-RNA polymerase II phosphorylation); assay: Western blot of phospho-Ser2 RNA polymerase II in KRAS^G12D MEFs; format: cell-based, mouse; settings: 6 h, 0.1, 1 and 10 μM
[3] = system: BRAF^V600E-expressing MEFs; assay: Cell proliferation assay, BRAF^V600E MEFs; format: cell-based, mouse; settings: versus other MEF panel lines, Fig. 1E

| SMILES | sensitivity of KRAS^G12D MEFs versus HRAS^WT MEFs in cell viability assay [1] | phosphorylation level of Ser2-RNA polymerase II [2] | specific activity against BRAF^V600E-expressing MEFs [3] |
| --- | --- | --- | --- |
| CC(C)(C)c1cnc(CSc2cnc(NC(=O)C3CCNCC3)s2)o1 [SNS032] | more sensitive | diminished the Ser2 phosphorylation level in a dose-dependent manner | – |
| CC(C)(C)c1nc(-c2cccc(NS(=O)(=O)c3c(F)cccc3F)c2F)c(-c2ccnc(N)n2)s1 [dabrafenib] | – | – | showed specific activity |
| CCCS(=O)(=O)Nc1ccc(F)c(C(=O)c2c[nH]c3ncc(-c4ccc(Cl)cc4)cc23)c1F [vemurafenib] | – | – | showed specific activity |
